Source: ChEMBL document CHEMBL1157704, “Potent activity against K562 cells by polyamide-seco-CBI conjugates targeting histone H4 genes” (Bioorg Med Chem, 2010)
Active and inactive are the calls of the source. The calls are words filed in the database; no cut-off is given here.

Assays:
[1] = system: histone H4c gene fragment DNA (human); experiment: Binding affinity to 5'-AGAAAA-3' sequence of 223 bp human histone H4c gene fragment DNA assessed as DNA alkylating activity at 50 to 100 nM after 15 hrs by PAGE
K562 [2] = experiment: Cytotoxicity against human K562 cells by MTS assay; format: functional, cell-based
How it was run: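 Proliferation of K562 cells (ATCC, standard culture) was read as mitochondrial conversion of the MTS tetrazolium to formazan, using the CellTiter 96 Aqueous One reagent. EC50 was derived from these readings.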

K562 [3] = experiment: Induction of apoptosis in human K562 cells assessed as non-viable necrotic cells at 250 nM after 48 hrs by annexin-V FITC and propidium iodide staining-based FACS analysis; format: functional
How it was run: (§1)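 Treated K562 cells […] stained with Annexin V-FITC/propidium iodide. Apoptosis was scored by two-dimensional flow cytometry at a core FACS facility.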

K562 [4] = experiment: Induction of apoptosis in human K562 cells assessed as late apoptotic cells at 250 nM after 48 hrs by annexin-V FITC and propidium iodide staining-based FACS analysis; format: functional
How it was run: as §1

K562 [5] = experiment: Cell cycle arrest in human K562 cells assessed as increase in accumulation at G2/M phase at 250 nM after 48 hrs propidium iodide staining-based FACS analysis; format: functional
How it was run: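 K562 cells (ATCC, b3a2 Bcr-Abl) exposed to polyamide in culture medium and pelleted at 200g for 5 min. Pellets resuspended in PBS, fixed in prechilled 70% ethanol and stained with propidium iodide (50 µg/mL). DNA content read by flow cytometry as G0–G1, S and G2–M fractions; sub-2C DNA taken as fragmentation/apoptosis.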

K562 [6] = experiment: Downregulation of histone H4C mRNA expression in human K562 cells at 250 nM after 48 hrs by real-time PCR analysis; format: functional
How it was run: (§2)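 Treated K562 cells were assayed by one-step real-time RT-PCR. Reverse transcription ran 50 °C for 10 min, then hot-start polymerase activation at 95 °C for 15 min. Cycling was 45 cycles of 95 °C 15 s, 55 °C 30 s and 72 °C 30 s. Levels were normalized to GAPDH mRNA; error shown as standard deviation.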

K562 [7] = experiment: Induction of apoptosis in human K562 cells assessed as early apoptotic cells at 250 nM after 48 hrs by annexin-V FITC and propidium iodide staining-based FACS analysis; format: functional
How it was run: as §1

K562 [8] = experiment: Downregulation of histone H4E mRNA expression in human K562 cells at 250 nM after 48 hrs by real-time PCR analysis; format: functional, cell-based
How it was run: as §2

K562 [9] = experiment: Induction of apoptosis in human K562 cells assessed as viable cells at 250 nM after 48 hrs by annexin-V FITC and propidium iodide staining-based FACS analysis; format: functional; settings: K562, 48 h, read-out: Activity
How it was run: as §1

| Structure (SMILES) | Activity [1] | EC50 (K562 [2]) [nM] | Activity (K562 [3]) [%] | Activity (K562 [4]) [%] | Activity (K562 [5]) | Activity (K562 [6]) | Activity (K562 [7]) [%] | Activity (K562 [8]) | viability at 0.25 µM (K562 [9]) [%] |
| --- | --- | --- | --- | --- | --- | --- | --- | --- | --- |
| CN(C)CCCNC(=O)CCNC(=O)c1cc(NC(=O)c2cc(NC(=O)c3cc(NC(=O)c4nc(NC(=O)[C@@H](CCNC(=O)CCCc5ccc(N(CCCl)CCCl)cc5)NC(=O)c5cc(NC(=O)c6cc(NC(=O)CCNC(=O)c7nccn7C)cn6C)cn5C)cn4C)cn3C)cn2C)cn1C | – | 81 | 3.69 | 9.12 | Active | 81% | 10.4 | Active | 76.8 |
| CN(C)CCCNC(=O)CCNC(=O)c1cc(NC(=O)c2cc(NC(=O)c3cc(NC(=O)c4cc(NC(=O)[C@H](CCNC(=O)CCCc5ccc(N(CCCl)CCCl)cc5)NC(=O)c5nc(NC(=O)CCNC(=O)c6nc(NC(=O)c7nccn7C)cn6C)cn5C)cn4C)cn3C)cn2C)cn1C | – | – | 1.39 | 8.88 | Active | inactive | 6.37 | inactive | 83.4 |
| CN(C)CCCNC(=O)CCNC(=O)c1cc(NC(=O)c2cc(NC(=O)c3cc(NC(=O)c4cc(NC(=O)[C@@H](CCNC(=O)CCCc5ccc(N(CCCl)CCCl)cc5)NC(=O)c5nc(NC(=O)CCNC(=O)c6nc(NC(=O)c7nccn7C)cn6C)cn5C)cn4C)cn3C)cn2C)cn1C | – | 300 | 1.1 | 10.6 | Active | 52% | 10.3 | Active | 78.1 |

Further lines, with some results ahead:

| Activity [1] | Structure (SMILES) | EC50 (K562 [2]) [nM] | Activity (K562 [3]) [%] | Activity (K562 [4]) [%] | Activity (K562 [5]) | Activity (K562 [6]) | Activity (K562 [7]) [%] | Activity (K562 [8]) | viability at 0.25 µM (K562 [9]) [%] |
| --- | --- | --- | --- | --- | --- | --- | --- | --- | --- |
| Active | CC(=O)Nc1cc(C(=O)Nc2cc(C(=O)NCCC(=O)N[C@@H](CCNC(=O)c3cc(NC(=O)c4nc(NC(=O)CCNC(=O)c5nc(NC(C)=O)cn5C)cn4C)cn3C)C(=O)Nc3cn(C)c(C(=O)Nc4cc(C(=O)Nc5ccc6[nH]c(C(=O)N7CC(CCl)c8c7cc(O)c7ccccc87)cc6c5)n(C)c4)n3)n(C)c2)n(C)c1 (some centres undefined) | 38 | – | – | – | – | – | – | – |
| Active | CC(=O)Nc1cc(C(=O)Nc2cc(C(=O)NCCC(=O)N[C@@H](CCNC(=O)c3cc(NC(=O)c4nc(NC(=O)c5cc(NC(=O)c6nc(NC(C)=O)cn6C)cn5C)cn4C)cn3C)C(=O)Nc3cn(C)c(C(=O)Nc4cc(C(=O)Nc5ccc6[nH]c(C(=O)N7CC(CCl)c8c7cc(O)c7ccccc87)cc6c5)n(C)c4)n3)n(C)c2)n(C)c1 (some centres undefined) | 17 | – | – | – | – | – | – | – |
| Active | CC(=O)Nc1cn(C)c(C(=O)Nc2cc(C(=O)Nc3cn(C)c(C(=O)Nc4cc(C(=O)NCCCC(=O)Nc5cn(C)c(C(=O)Nc6cc(C(=O)Nc7ccc8[nH]c(C(=O)N9CC(CCl)c%10c9cc(O)c9ccccc%109)cc8c7)n(C)c6)n5)n(C)c4)n3)n(C)c2)n1 (centres undefined) | 33 | – | – | – | – | – | – | – |
